# Peptide text beside a SMILES is read from it.
# Experiments:
# PlcR = target: T1, PlcR (Bacillus thuringiensis, UniProt Q45782); test: Steady-state fluorescence anisotropy binding titrations
# T1 sequence (Q45782 1-285): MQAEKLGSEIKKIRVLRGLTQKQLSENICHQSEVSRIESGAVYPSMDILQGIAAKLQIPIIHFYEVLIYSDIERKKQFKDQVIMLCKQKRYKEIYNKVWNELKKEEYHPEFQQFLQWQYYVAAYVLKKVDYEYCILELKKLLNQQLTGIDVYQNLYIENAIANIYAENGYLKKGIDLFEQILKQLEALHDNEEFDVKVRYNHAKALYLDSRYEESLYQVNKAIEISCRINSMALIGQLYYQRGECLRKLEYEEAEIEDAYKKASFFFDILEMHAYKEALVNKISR
# PlcRIV = test: plcA'-lacZ β-galactosidase assay in 407; assay type: cell-based, Bacillus thuringiensis; conditions: 2 µM peptide, 1 h
# In short: (§1)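 Reporter strain 407 (plcA′Z ΔplcR–papR), carrying plcR on plasmid pHT304 under its own promoter, grown in LB without antibiotics at 37°C with vigorous shaking to stationary-phase onset T0 (OD600 3 ± 0.3). Cultures split into 12 ml fractions. Cognate synthetic PapR penta- or heptapeptide added at 2 µM final, then 1 h incubation. 2 ml pelleted for β-galactosidase assay. Each assay run at least three times.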
# PlcRII = test: plcA'-lacZ β-galactosidase assay in 407; assay type: cell-based, Bacillus thuringiensis; conditions: 2 µM peptide, 1 h
# In short: as §1
# PlcRI'III = test: plcA'-lacZ β-galactosidase assay, chimeric PlcRI'III; assay type: cell-based, Bacillus thuringiensis; conditions: 2 µM heptapeptide, 1 h, PlcRI'III chimera
# In short: (§2)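 Reporter strain Bacillus 407 (plcA′Z ΔplcR–papR), which carries a plcA promoter–lacZ fusion, was complemented with pHT304-based plasmids carrying modified plcR genes under their own promoter. Cultures were grown in LB without antibiotics at 37°C with vigorous shaking to stationary-phase onset (OD600 3 ± 0.3), then split into 12 ml fractions. Synthetic peptide was added to 2 µM final for 1 h. β-galactosidase was assayed on 2 ml pellets, with at least three repeats.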
# PlcRIII = test: plcA'-lacZ β-galactosidase assay in 407; assay type: cell-based, Bacillus thuringiensis; conditions: 2 µM peptide, 1 h
# In short: as §1
# PlcRI'II = test: plcA'-lacZ β-galactosidase assay, chimeric PlcRI'II; assay type: cell-based, Bacillus thuringiensis; conditions: 2 µM heptapeptide, 1 h, PlcRI'II chimera
# In short: as §2
# PlcRA278K = test: plcA'-lacZ β-galactosidase assay, PlcRA278K mutant; assay type: cell-based, Bacillus thuringiensis; conditions: 2 µM heptapeptide, 1 h; similar to PlcRI'II response
# In short: as §2
compound,measurement,setting,value
CC(C)C[C@H](NC(=O)[C@H](CC(=O)O)NC(=O)[C@H](C)N)C(=O)N1CCC[C@H]1C(=O)N[C@@H](Cc1ccccc1)C(=O)N[C@@H](CCC(=O)O)C(=O)N[C@@H](Cc1ccccc1)C(=O)O [ADLPFEF] (H-ADLPFEF-OH),Kd,PlcR,25 µM
CC(C)C[C@H](N)C(=O)N1CCC[C@H]1C(=O)N[C@@H](Cc1ccccc1)C(=O)N[C@@H](CCC(=O)O)C(=O)N[C@@H](Cc1ccccc1)C(=O)O [LPFEF] (H-LPFEF-OH),Kd,PlcR,41 µM
LPFEH,activation of plcA'lacZ expression (in words),PlcRIV,activated
MPFEF,activation of plcA'lacZ expression (in words),PlcRII,activated
NELPFEF,activation of PlcRI'III (in words),PlcRI'III,partly restores
NEVPFEF,activation of plcA'lacZ expression (in words),PlcRIII,activated
same,activation of PlcRI'III (in words),PlcRI'III,not activated
SDLPFEH,activation of plcA'lacZ expression (in words),PlcRIV,activated
SDMPFEF,activation of plcA'lacZ expression (in words),PlcRII,activated
same,activation greater than that of wild-type PlcRI by PapRI,PlcRI'II,about 2 fold
same,activation less than that of PlcRII by PapRII,PlcRI'II,2 fold
same,activation of PlcRA278K (in words),PlcRA278K,activated
VPFEF,activation of plcA'lacZ expression (in words),PlcRIII,activated

# Reference: PMC2441798 (Nucleic Acids Research, 2008)
